Source: article PMC4607046 (Journal of the American Chemical Society, 2015)
Values after ≈ are worked out from the molar mass of the structure shown.

Experiments:
[1] = tested on: S. aureus ATCC 29213 cell-wall biosynthesis; experiment: Macromolecular synthesis assay, cell wall; format: cell-based, Staphylococcus aureus; details: 2 at 0.5 MIC
Summary of the method: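 Logarithmic-phase S. aureus ATCC 29213 was treated with test compound at 1/2 MIC. Peptidoglycan synthesis was followed as D-[2,3-3H]-alanine incorporation into cell wall, with fosfomycin (16 μg/mL) as control. Maximum inhibition was taken at 120 min.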

S. aureus ATCC 29213 = experiment: MIC, in vitro antibacterial activity; format: cell-based, Staphylococcus aureus
E. faecium = experiment: MIC, ESKAPE panel; format: cell-based, Enterococcus faecium
[2] = tested on: Gram-negative bacteria of our panel; experiment: Antibacterial activity, E. coli and ESKAPE panel; format: cell-based; details: Gram-negative bacteria of the E. coli/ESKAPE panel
[3] = tested on: PBP1 (pbpA antisense, MRSA COL); experiment: Antisense sensitization, pbpA antisense in MRSA COL; format: cell-based, S. aureus; details: xylose induction
[4] = tested on: PBP2a (pbp2a antisense, MRSA COL); experiment: Antisense sensitization, pbp2a antisense in MRSA COL; format: cell-based, S. aureus; details: xylose induction
S. aureus NRS128 = experiment: MIC, in vitro antibacterial activity; format: cell-based; details: Staphylococcus aureus, MSSA|NRS128
S. aureus NRS70 = experiment: MIC, in vitro antibacterial activity; format: cell-based; details: Staphylococcus aureus, MRSA|NRS70
S. aureus NRS123 = experiment: MIC, in vitro antibacterial activity; format: cell-based; details: Staphylococcus aureus, MRSA|NRS123
S. aureus NRS100 = experiment: MIC, in vitro antibacterial activity; format: cell-based; details: Staphylococcus aureus, MRSA|NRS100
S. aureus NRS119 = experiment: MIC, in vitro antibacterial activity; format: cell-based; details: Staphylococcus aureus, MRSA|NRS119
S. aureus NRS120 = experiment: MIC, in vitro antibacterial activity; format: cell-based; details: Staphylococcus aureus, MRSA|NRS120
S. aureus VRS1 = experiment: MIC, in vitro antibacterial activity; format: cell-based; details: Staphylococcus aureus, MRSA
S. aureus VRS2 = experiment: MIC, in vitro antibacterial activity; format: cell-based; details: Staphylococcus aureus, MRSA
[5] = tested on: S. epidermidis ATCC 35547; experiment: MIC, in vitro antibacterial activity; format: cell-based; details: Staphylococcus epidermidis, ATCC35547
HepG2 cells = experiment: XTT cell proliferation assay; format: cell-based; details: Homo sapiens, HepG2, read-out: IC50, XTT cell proliferation assay
[6] = Glutathione adduct formation; format: in vitro ADME
[7] = Hemolysis of red blood cells; format: cell-based
[8] = Stability in mouse plasma; format: in vitro ADME
[9] = Metabolic stability in rat S9; format: in vitro ADME; details: liver S9
[10] = Metabolic stability in human S9; format: in vitro ADME; details: liver S9
Water solubility = format: physicochemical
Summary of the method: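 Test compound tested as its sodium salt, dissolved in water.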

[11] = Pharmacokinetics after single iv or po dose; format: in vivo, mice
[12] = tested on: S. aureus ATCC 29213 DNA synthesis; experiment: Macromolecular synthesis assay, DNA; format: cell-based, Staphylococcus aureus; details: 0.5 MIC
Summary of the method: (§1)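 Logarithmic-phase S. aureus ATCC 29213 was exposed to test compound at 1/2 MIC, and incorporation of radiolabeled precursors was monitored: [methyl-3H]-thymidine (DNA), [5,6-3H]-uridine (RNA) and L-[4,5-3H]-leucine (protein). Controls were ciprofloxacin 0.5 μg/mL (DNA), rifampicin 8 ng/mL (RNA) and tetracycline 31 ng/mL (protein). Maximum inhibition was taken at 80 min for DNA and at 120 min for RNA and protein.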

[13] = tested on: S. aureus ATCC 29213 RNA synthesis; experiment: Macromolecular synthesis assay, RNA; format: cell-based, Staphylococcus aureus; details: 0.5 MIC
Summary of the method: as §1

[14] = tested on: S. aureus ATCC 29213 protein synthesis; experiment: Macromolecular synthesis assay, protein; format: cell-based, Staphylococcus aureus; details: 0.5 MIC
Summary of the method: as §1

T7 transcription = experiment: In vitro transcription assay, T7 transcription kit; format: biochemical
[15] = tested on: E. coli S30 extract translation; format: biochemical; details: β-galactosidase assay system
PBP2a = PBP2a (Staphylococcus aureus, UniProt P07944); experiment: Bocillin FL competition assay, purified recombinant PBP2a; format: binding, S. aureus
Summary of the method: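 Recombinant purified PBP2a (1 μM) was labeled with fluorescent Bocillin FL (20 μM) in the presence of increasing amounts of test compound (μg/mL). Competition was read as loss of fluorescence labeling of the active site, and an apparent IC50 was derived.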

PBP2a allosteric site = PBP2a allosteric site (Staphylococcus aureus, UniProt P07944); experiment: Intrinsic fluorescence quenching of oxacillin-acylated PBP2a; format: binding, S. aureus
Summary of the method: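 PBP2a intrinsic fluorescence was excited at 280 nm and emission spectra were scanned while test compound was titrated to the final concentrations shown. Kd came from nonlinear regression of the change in maximum fluorescence intensity, averaged over three experiments.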

[16] = experiment with meropenem control
[17] = Staphylococcus aureus, ATCC29213|MSSA

PBP2a, sequence (P07944 whole entry): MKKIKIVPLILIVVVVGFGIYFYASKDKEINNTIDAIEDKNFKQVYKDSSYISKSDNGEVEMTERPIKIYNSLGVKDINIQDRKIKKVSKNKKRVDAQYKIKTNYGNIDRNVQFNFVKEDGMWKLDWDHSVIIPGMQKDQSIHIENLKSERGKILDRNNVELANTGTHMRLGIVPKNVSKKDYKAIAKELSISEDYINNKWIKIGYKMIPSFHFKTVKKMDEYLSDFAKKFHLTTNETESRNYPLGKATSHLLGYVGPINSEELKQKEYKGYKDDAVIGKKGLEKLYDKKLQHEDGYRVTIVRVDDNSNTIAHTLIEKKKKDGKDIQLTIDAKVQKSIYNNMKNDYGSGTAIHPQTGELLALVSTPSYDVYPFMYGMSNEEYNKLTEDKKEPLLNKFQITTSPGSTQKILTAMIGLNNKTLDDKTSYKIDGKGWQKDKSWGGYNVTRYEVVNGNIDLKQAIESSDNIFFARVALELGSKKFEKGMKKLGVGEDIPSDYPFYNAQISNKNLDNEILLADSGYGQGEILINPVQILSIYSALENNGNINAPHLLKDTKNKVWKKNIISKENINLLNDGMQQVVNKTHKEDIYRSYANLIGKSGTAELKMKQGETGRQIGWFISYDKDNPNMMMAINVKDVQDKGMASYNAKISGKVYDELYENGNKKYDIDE
PBP2a allosteric site, sequence (P07944 whole entry): as above

**Q.** For `C[C@@H](O)[C@H]1C(=O)N2C(C(=O)O)=C(S[C@@H]3CN[C@H](C(=O)N(C)C)C3)[C@H](C)[C@H]12` [meropenem, reference compound], which “inhibition of cell-wall biosynthesis (D-[2,3-3H]-alanine incorporation)” value [1, 16] is on record?
**A.** 64 ± 2%

**Q.** With `N#Cc1ccc(/C=C/c2nc3ccccc3c(=O)n2-c2cccc(C(=O)O)c2)cc1` [compound 1] as the molecule, how does the MIC (S. aureus ATCC 29213; S. aureus ATCC 29213, quality control MSSA strain) read?
**A.** 2 µg/mL (≈ 5.08 µM)

**Q.** What about the MIC (E. faecium) of the same molecule?
**A.** 16 µg/mL (≈ 40.7 µM)

**Q.** And the “activity against Gram-negative bacteria” value [2]?
**A.** did not have activity

**Q.** Which “sensitization on attenuation of PBP1 expression” value [3] does the source give for `C[C@@H](O)[C@H]1C(=O)N2C(C(=O)O)=C(SCCN=CN)C[C@H]12` [imipenem] here?
**A.** sensitized the strain

**Q.** What about the “sensitization on attenuation of PBP2a expression” value [4] of the same molecule?
**A.** sensitized the strain

**Q.** For `CN[C@H](CC(C)C)C(=O)N[C@H]1C(=O)N[C@@H](CC(N)=O)C(=O)N[C@H]2C(=O)N[C@H]3C(=O)N[C@H](C(=O)N[C@H](C(=O)O)c4cc(O)cc(O)c4-c4cc3ccc4O)[C@H](O)c3ccc(c(Cl)c3)Oc3cc2cc(c3O[C@@H]2O[C@H](CO)[C@@H](O)[C@H](O)[C@H]2O[C@H]2C[C@](C)(N)[C@H](O)[C@H](C)O2)Oc2ccc(cc2Cl)[C@H]1O` [vancomycin], which MIC (S. aureus ATCC 29213; [17]) is on record?
**A.** 1 µg/mL (≈ 0.69 µM)

**Q.** What about the MIC (S. aureus NRS128) of the same molecule?
**A.** 1 µg/mL (≈ 0.69 µM)

**Q.** What about the MIC (S. aureus NRS70) of the same molecule?
**A.** 1 µg/mL (≈ 0.69 µM)

**Q.** What about the MIC (S. aureus NRS123) of the same molecule?
**A.** 1 µg/mL (≈ 0.69 µM)

**Q.** What about the MIC (S. aureus NRS100) of the same molecule?
**A.** 2 µg/mL (≈ 1.38 µM)

**Q.** What about the MIC (S. aureus NRS119) of the same molecule?
**A.** 2 µg/mL (≈ 1.38 µM)

**Q.** What about the MIC (S. aureus NRS120) of the same molecule?
**A.** 2 µg/mL (≈ 1.38 µM)

**Q.** And the MIC (S. aureus VRS1)?
**A.** 512 µg/mL (≈ 353 µM)

**Q.** What about the MIC (S. aureus VRS2) of the same molecule?
**A.** 64 µg/mL (≈ 44.2 µM)

**Q.** And the MIC [5]?
**A.** 16 µg/mL (≈ 11 µM)

**Q.** With `CC(=O)NC[C@H]1CN(c2ccc(N3CCOCC3)c(F)c2)C(=O)O1` [linezolid] as the molecule, how does the MIC (S. aureus ATCC 29213; [17]) read?
**A.** 4 µg/mL (≈ 11.9 µM)

**Q.** And the MIC (S. aureus NRS128)?
**A.** 1 µg/mL (≈ 2.96 µM)

**Q.** What about the MIC (S. aureus NRS70) of the same molecule?
**A.** 1 µg/mL (≈ 2.96 µM)

**Q.** What about the MIC (S. aureus NRS123) of the same molecule?
**A.** 2 µg/mL (≈ 5.93 µM)

**Q.** What about the MIC (S. aureus NRS100) of the same molecule?
**A.** 2 µg/mL (≈ 5.93 µM)

**Q.** What about the MIC (S. aureus NRS119) of the same molecule?
**A.** 32 µg/mL (≈ 94.9 µM)

**Q.** And the MIC (S. aureus NRS120)?
**A.** 32 µg/mL (≈ 94.9 µM)

**Q.** What about the MIC (S. aureus VRS1) of the same molecule?
**A.** 2 µg/mL (≈ 5.93 µM)

**Q.** And the MIC (S. aureus VRS2)?
**A.** 2 µg/mL (≈ 5.93 µM)

**Q.** What about the MIC [5] of the same molecule?
**A.** 1 µg/mL (≈ 2.96 µM)

**Q.** What does the source list for `N#Cc1ccc(/C=C/c2nc3ccccc3c(=O)n2-c2cccc(C(=O)O)c2)cc1` [compound 2, (E)-3-(3-carboxyphenyl)-2-(4-cyanostyryl)quinazolin-4(3H)-one]?
**A.** MIC (S. aureus ATCC 29213; [17]): 2 µg/mL (≈ 5.08 µM); MIC (S. aureus NRS128): 4 µg/mL (≈ 10.2 µM); MIC (S. aureus NRS70): 2 µg/mL (≈ 5.08 µM); MIC (S. aureus NRS123): 2 µg/mL (≈ 5.08 µM); MIC (S. aureus NRS100): 16 µg/mL (≈ 40.7 µM); MIC (S. aureus NRS119): 8 µg/mL (≈ 20.3 µM); MIC (S. aureus NRS120): 8 µg/mL (≈ 20.3 µM); MIC (S. aureus VRS1): 16 µg/mL (≈ 40.7 µM); MIC (S. aureus VRS2): 2 µg/mL (≈ 5.08 µM); MIC [5]: 1 µg/mL (≈ 2.54 µM); IC50 (HepG2 cells): 63 ± 1 µg/mL (≈ 160 µM); alkylating agent (Alkylating agent test): not an alkylating agent; glutathione adduct formation [6]: did not form glutathione adducts; hemolysis at 50 μg/mL [7]: < 1%; half-life in mouse plasma [8]: 141 h; remaining at 1 h [9]: 100%; remaining at 1 h [10]: 100%; solubility (Water solubility): 8000 µg/mL (≈ 20300 µM); maximum concentration ([11]; mice, single 10 mg/kg oral (po) dose): 1.29 µg/mL; time plasma levels sustained above MIC ([11]; mouse, in vivo, iv, 10 mg/kg): 2 h; clearance ([11]; mouse, plasma, iv, 10 mg/kg): 6.87 mL/min/kg; half-life ([11]; mouse, plasma, iv, 10 mg/kg): > 20 h; half-life ([11]; mouse, plasma, po, 10 mg/kg): > 20 h; inhibition of cell-wall biosynthesis (D-[2,3-3H]-alanine incorporation) ([1]; experiment with fosfomycin control, fosfomycin 16 μg/mL, 120 min): 51 ± 12%; inhibition of cell-wall biosynthesis (D-[2,3-3H]-alanine incorporation) [1, 16]: 61 ± 4%; effect on replication (DNA synthesis, [methyl-3H]-thymidine incorporation) [12]: did not significantly affect; effect on transcription (RNA synthesis, [5,6-3H]-uridine incorporation) [13]: did not significantly affect; effect on translation (protein synthesis, L-[4,5-3H]-leucine incorporation) [14]: did not significantly affect; inhibition of in vitro transcription (T7 transcription): did not show inhibition; inhibition of in vitro translation [15]: did not show inhibition; IC50 (PBP2a): 356 µM; sensitization on attenuation of PBP1 expression [3]: sensitized the strain; sensitization on attenuation of PBP2a expression [4]: sensitized the strain; Kd (PBP2a allosteric site): 17.5 µM

**Q.** Which “sensitization on attenuation of PBP1 expression” value [3] does the source give for `CCO/N=C(\C(=O)N[C@@H]1C(=O)N2C(C(=O)[O-])=C(Sc3nc(-c4cc[n+](C)cc4)cs3)CS[C@H]12)c1nsc(N)n1` [ceftaroline] here?
**A.** sensitized the strain

**Q.** And the “sensitization on attenuation of PBP2a expression” value [4]?
**A.** sensitized the strain

**Q.** With `Cc1onc(-c2ccccc2)c1C(=O)N[C@@H]1C(=O)N2[C@@H]1SC(C)(C)[C@@H]2C(=O)O` [oxacillin] as the molecule, how does the MIC (S. aureus ATCC 29213; [17]) read?
**A.** 0.25 µg/mL (≈ 0.623 µM)

**Q.** What about the MIC (S. aureus NRS128) of the same molecule?
**A.** 0.5 µg/mL (≈ 1.25 µM)

**Q.** And the MIC (S. aureus NRS70)?
**A.** 32 µg/mL (≈ 79.7 µM)

**Q.** What about the MIC (S. aureus NRS123) of the same molecule?
**A.** 32 µg/mL (≈ 79.7 µM)

**Q.** And the MIC (S. aureus NRS100)?
**A.** 512 µg/mL (≈ 1280 µM)

**Q.** What about the MIC (S. aureus NRS119) of the same molecule?
**A.** 512 µg/mL (≈ 1280 µM)

**Q.** What about the MIC (S. aureus NRS120) of the same molecule?
**A.** 512 µg/mL (≈ 1280 µM)

**Q.** And the MIC (S. aureus VRS1)?
**A.** 512 µg/mL (≈ 1280 µM)

**Q.** What about the MIC (S. aureus VRS2) of the same molecule?
**A.** 256 µg/mL (≈ 638 µM)

**Q.** And the MIC [5]?
**A.** 128 µg/mL (≈ 319 µM)
